KCNQ1 act: potentiates or activates the human KCNQ1 potassium channel | P51787 | CHO-K1 KCNQ1, thallium flux FluxOR fluorescence; hits give high values | B-score at 10 µM | hit rate 0.35% among 310,000;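 active = fluorescence ratio B-score, a plate-corrected score, at least three library SD, with initial intensity B-score within 5 SD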
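assay system = KCNQ1-transfected CHO-K1 cells | medium = assay buffer with matched DMSO | probe or stimulus = depolarizing K+/Tl+ stimulus, K2SO4 and Tl2SO4 each 12.5 mM in 5x stock | dosing = single dose | incubation = dye 90 min, compound 20 min, room temperature | detection = kinetic FluxOR fluorescence, 10 s baseline plus 110 s post-stimulus | evaluation = ratio B score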
KCNK9 block: human KCNK9 channel inhibition; Q9NPC2; HEK293 KCNK9, FluxOR thallium flux fluorescence; hits give low values; B-score at 10 µM; hit rate 1.2% among 310,000; AID 488922;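 active = ratio B-score over 3 SD below the library mean, with starting fluorescence within 5 SD of its mean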;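 note: negative B-score means less thallium flux so channel inhibition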
KCNK3 inh: human KCNK3 channel inhibition, primary screen; CHO-KCNK3 thallium flux, FluxOR fluorescence; hits give low values; B-score at 10 µM; hit rate 0.84% among 340,000; AID 602410;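 active = B-score under library mean minus 4 SD, starting fluorescence ratio at most library mean plus 5 SD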;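 note: more negative B-score means stronger inhibition of thallium flux through KCNK3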
Target sequence (O14649 whole entry, looked up): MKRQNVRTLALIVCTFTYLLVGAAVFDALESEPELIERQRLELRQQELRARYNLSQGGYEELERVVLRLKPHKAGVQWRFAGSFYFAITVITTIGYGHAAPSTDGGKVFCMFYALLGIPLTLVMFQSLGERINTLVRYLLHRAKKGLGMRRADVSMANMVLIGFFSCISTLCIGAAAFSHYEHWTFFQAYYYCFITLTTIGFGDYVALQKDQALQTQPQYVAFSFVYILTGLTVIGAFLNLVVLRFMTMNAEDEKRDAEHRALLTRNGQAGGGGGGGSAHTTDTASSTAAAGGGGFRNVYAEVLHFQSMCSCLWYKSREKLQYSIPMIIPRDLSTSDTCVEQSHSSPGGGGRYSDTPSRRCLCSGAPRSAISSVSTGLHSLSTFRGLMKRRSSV
Kir21 block: Kir2.1 (mouse) channel inhibition | P35561 | B-score at 10 µM | AID 1672 | HEK293-Kir2.1, FluxOR thallium flux fluorescence; hits give low values | hit rate 0.85% among 310,000;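 active = fluorescence ratio B-score at or below minus 3 SD of library scores, with starting-brightness B-score within 2 SD, cut at about -4.2 in these data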;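 note: channel flux triggered by added potassium and thallium sulfate stimulus; B-score of peak minus minimum fluorescence over baseline after thallium stimulus; more negative B-score means stronger Kir2.1 block with less thallium influx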
hERG protect: hERG (human) protection from proarrhythmic block; hit rate 0.51% among 310,000; activation (rescue from dofetilide block), less the hit threshold, % at 10 µM; Q12809; CHO-hERG, FluxOR thallium flux, dofetilide IC70 present;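 active = activation above the mean of controls blocked by dofetilide plus 5 SD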;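 note: thallium influx through hERG after potassium depolarization seen as dye fluorescence rise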
KCNQ1 block: blocks the human KCNQ1 potassium channel; CHO-K1 KCNQ1, FluxOR thallium flux fluorescence; hits give high values; P51787; hit rate 1.3% among 310,000; B-score at 10 µM;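 active = compounds whose thallium flux B-score, printed positive for inhibition, exceeds three library SD while starting fluorescence stays within three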;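 note: channel opened by potassium depolarization with thallium stimulus after 20 min compound exposure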
KCNK9 inh conf: human KCNK9 inhibitor confirmation | hit rate 43% among 4,900 | shares compounds with KCNK9 block | HEK293 KCNK9 cells, FluxOR thallium flux fluorescence | inhibition, % at 10 µM;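 active = thallium signal inhibited by more than 5 SD of the compound-free buffer control wells, on both duplicate plates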
Kir21 sel: tests whether KCNK9 modulators also affect mouse Kir2.1; shares compounds with KCNK9 block; Kir2.1 cells, FluxOR thallium flux fluorescence; inhibition, % at 10 µM; hit rate 4% among 4,900;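 active = thallium signal drop more than 5 SD beyond the mean of the no-compound control wells, seen in both duplicate plates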;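 note: signal is fluorescence rise after thallium addition divided by baseline fluorescence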
HEK293 Tl ctr: second check of KCNK9 modulator effects in non-induced HEK293 cells | FluxOR thallium flux | shares compounds with KCNK9 block | AID 492997 | hit rate 40% among 4,900 | inhibition, % at 10 µM;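 active = thallium signal drop beyond 5 SD of the untreated control mean, on both duplicate plates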
Each line names hits and unclear results; the compound was inactive in the other large screens (follow-up assays come after a bar, where shown). Sampled rows, rich in hits. Any-hit rate of the full collection: about 3.7%.

COc1ccccc1C(=O)Oc1ccc(C(C)C)cc1	none | KCNK9 inh conf inactive | Kir21 sel inactive | HEK293 Tl ctr 30%
CC(C)Cn1c(=O)c(C(=O)Nc2cnccn2)c(O)c2ccccc21	none
Cc1ccc(NC(=O)c2cc(C)n(-c3ccccc3)c2C)cc1	none | KCNK9 inh conf inactive | Kir21 sel inactive | HEK293 Tl ctr inactive
COCCn1c(SCc2cccc([N+](=O)[O-])c2)nc2ccccc2c1=O	KCNK9 block -8.8 | KCNK9 inh conf 64.0% | Kir21 sel inactive | HEK293 Tl ctr 30.5%
Cc1cc(O)ccc1Nc1nc2ccccc2nc1Nc1ccc(O)cc1C	none
Cc1ccc(C)c(N2CCN(C(=O)c3cc4c(C)nc5ccccc5c4o3)CC2)c1	KCNK9 block -8.8 | KCNK9 inh conf 35% | Kir21 sel inactive | HEK293 Tl ctr inactive
Cc1ccc(/C=N/Nc2nc(C(C)(C)C)cs2)o1	KCNQ1 act 18, hERG protect 10 | KCNK9 inh conf inactive | Kir21 sel inactive | HEK293 Tl ctr inactive
O=C(CSc1nc2ccccc2n1Cc1ccccc1)N/N=C/c1ccccc1C(=O)O	none
COc1cc(C)c(/C=C(\C#N)C(=O)Nc2cccc(C)c2)cc1C(C)C	none | KCNK9 inh conf inactive | Kir21 sel inactive | HEK293 Tl ctr inactive
CCCn1nc(C(=O)Nc2ccc3c(c2)OCO3)c2ccccc2c1=O	none (no result: KCNQ1 act, KCNK9 block, Kir21 block, hERG protect, KCNQ1 block)
Cc1ccc(NC(=O)CCNC(=O)c2ccccc2Cl)cc1S(=O)(=O)N1CCOCC1	none (no result: KCNQ1 act, KCNK9 block, Kir21 block, hERG protect, KCNQ1 block)
CN1CCCC(OC(=O)c2cccc(Cl)c2)C1 (stereo unspecified)	none
Cc1cccc(N2CCN(C(=O)c3ccc(CS(=O)Cc4ccc(Cl)cc4)o3)CC2)c1C (stereo unspecified)	none
COc1ccc(C2c3cc(OC)c(OC)cc3CC3C(=O)OCC32)cc1OC (stereo unspecified)	none (no result: KCNQ1 act, KCNK9 block, Kir21 block, hERG protect, KCNQ1 block)
COc1ccc(Br)cc1C(=O)Nc1cccc(-c2nnc(-c3ccco3)o2)c1	KCNK9 block -12 | KCNK9 inh conf 60.0% | Kir21 sel inactive | HEK293 Tl ctr inactive
COCc1ccc(C(=O)N2CCCC(C(=O)c3ccc(Cl)cc3C)C2)o1 (stereo unspecified)	none | KCNK9 inh conf inactive | Kir21 sel inactive | HEK293 Tl ctr inactive
O=C(NCc1ccccc1)[C@]1(C(F)(F)F)C[C@H](CCc2ccccc2)CCCO1	none | KCNK9 inh conf inactive | Kir21 sel inactive | HEK293 Tl ctr inactive
N#Cc1sc(=O)[nH]c1Cl	none
CCOC(=O)c1c(S(=O)(=O)NCC(=O)Nc2cccc(F)c2)c(C)n(C)c1C	none
COc1ccc(-c2nn(-c3ccccc3)cc2CN(C)CCn2ccnc2C)c(F)c1	none
O=C(COC(=O)c1ccc(Cl)c(S(=O)(=O)N2CCCCCC2)c1)Nc1ccccc1	none | KCNK9 inh conf inactive | Kir21 sel inactive | HEK293 Tl ctr inactive
Cc1ccc(NC(=O)Nc2ccc3c(c2)CCC3)cc1	none
COc1ccc(C(CNC(=O)c2cccc(S(=O)(=O)Nc3cccc(C)c3)c2)N2CCOCC2)cc1 (stereo unspecified)	none
Nc1ncnc(Oc2ccccc2F)c1[N+](=O)[O-]	none
CN(C)c1oc(/C=C/c2cccs2)nc1S(=O)(=O)c1ccccc1	KCNK9 block -8.1 | KCNK9 inh conf 42% | Kir21 sel inactive | HEK293 Tl ctr inactive

Compound activity from PubChem.
